No end group written: not given here.
Target: Su(dx) WW4 (Drosophila melanogaster, UniProt Q9Y0H4)
Test: ITC binding of peptides to Su
Summary of the method: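 Cleaved Su(dx) WW4 (GST fusion from E. coli BL21, glutathione-bead purified, PreScission-cleaved, dialysed overnight into ITC buffer) at 15–35 μm in cell; 1–1.5 mm peptide titrated in. Peptide and protein concentrations set by denaturing Trp/Tyr UV absorbance. 50 mm phosphate, 150 mm NaCl, pH 7.4, degassed; 25 °C. Dilution-corrected heats fitted for ΔH and Ka, n fixed at 1.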

Sequence of Su(dx) WW4 (Q9Y0H4 515-557): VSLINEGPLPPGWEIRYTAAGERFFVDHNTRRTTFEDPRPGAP

Row | Sequence | Kd [µM]
1 | AKQPPSYEDC [N2] | 45 ± 3
2 | AKQPPSYEDCIK [N1] | 45 ± 2

Source: publication PMC4244684 (The Journal of biological chemistry, 2007)
